Measured values: ChEMBL document CHEMBL5344427, “Small Molecule Ligands of the BET-like Bromodomain, SmBRD3, Affect Schistosoma mansoni Survival, Oviposition, and Development” (J Med Chem, 2023)
Activity calls are given as the source filed them. No cut-off for these calls is given here.

What was measured:
Schistosoma mansoni [1] = test: Antiparasitic activity against Schistosoma mansoni assessed as effect on schistosomula phenotype at 10 to 20 uM incubated for 72 hrs by high content imaging analysis; type: functional, organism-based; settings: dose 10-20 µM
How it was run: (§1)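 Schistosomula from mechanically transformed cercariae, 120/well, dosed from 10 mM DMSO stock at 20 and 10 μM final in duplicate (0.625% DMSO), ≥4 independent screens (Z′ >0.35). Auranofin 10 μM positive and DMSO negative controls. Phenotype and motility read by high content imaging after 72 h.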

Schistosoma mansoni [2] = test: Antiparasitic activity against Schistosoma mansoni assessed as effect on schistosomula motility at 10 to 20 uM incubated for 72 hrs by high content imaging analysis; type: functional, organism-based; settings: dose 10-20 µM; how it was run: as §1
Schistosoma mansoni [3] = test: Binding affinity to Schistosoma mansoni BRD3 BD 2 by ITC analysis
Schistosoma mansoni [4] = test: Antiparasitic activity against Schistosoma mansoni adult worms assessed as lethality at 20 uM incubated for 72 hrs; type: functional, organism-based
Schistosoma mansoni [5] = test: Antiparasitic activity against Schistosoma mansoni assessed as inhibition of miracidia to sporocyst transformation at 0.5 to 25 uM incubated for 48 hrs by enumeration method; type: functional, organism-based; settings: dose 0.5-25 µM
How it was run: (§2)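 Miracidia hatched from eggs, washed in Chernin's balanced salt solution, 15–25 per well. Exposed to 0.5, 2.0, 5.0, 10 and 25 μM final in 1% DMSO, 48 h at 26 °C in the dark. Dead, partially and fully transformed parasites counted as % of population. Three independent experiments, two technical replicates each; CBSS/1% DMSO negative control.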

[6] = Binding affinity to Schistosoma mansoni BRD3 BD 2 assessed as dissociation constant by ITC analysis
Schistosoma mansoni [7] = test: Binding affinity to Schistosoma mansoni BRD3 BD 1 assessed as thermal stability at 50 uM by DSF analysis
Schistosoma mansoni [8] = test: Binding affinity to Schistosoma mansoni BRD3 BD 2 assessed as thermal stability at 50 uM by DSF analysis
How it was run: (§3)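 Differential scanning fluorimetry on recombinant SmBRD3(1,2) tandem construct or SmBRD3(2) single domain, compounds at 50 μM; ΔTm as mean of n = 3 with SD.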

Schistosoma mansoni [9] = test: Binding affinity to Schistosoma mansoni BRD3 BD 1 and 2 assessed as thermal stability at 50 uM by DSF analysis; how it was run: as §3
[10] = (§4) Prodrug conversion in Schistosoma mansoni adult worms assessed as 3-(3,5-dimethylisoxazol-4-yl)-5-(hydroxy(phenyl)methyl)phenol metabolite formation at 20 uM incubated for 24 hrs followed by compound washout thrice and subsequent addition of fresh medium without compound by LC-MS analysis; type: ADME
Schistosoma mansoni [11] = test: Antiparasitic activity against Schistosoma mansoni assessed as effect on schistosomula motility incubated for 72 hrs by high content imaging analysis; type: functional, organism-based; how it was run: as §1
Schistosoma mansoni [12] = test: Antiparasitic activity against Schistosoma mansoni assessed as effect on schistosomula phenotype incubated for 72 hrs by high content imaging analysis; type: functional, organism-based; how it was run: as §1
[13] = Binding affinity to Schistosoma mansoni BRD3 BD 1 and 2 assessed as dissociation constant by ITC analysis
[14] = Prodrug conversion in Schistosoma mansoni adult worms assessed as ester hydrolysis in media at 20 uM incubated for 24 hrs followed by compound washout thrice and subsequent addition of fresh medium without compound by LC-MS analysis; type: ADME
[15] = as §4, with “4-{(2S,4R)-1-acetyl-2-methyl-4-[(quinolin-6-yl)amino]-1,2,3,4-tetrahydroquinolin-6-yl}benzoic acid” for “3-(3,5-dimethylisoxazol-4-yl)-5-(hydroxy(phenyl)methyl)phenol”; type: ADME
How it was run: (§5)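 Adult worms exposed to 20 μM compound for 24 h, medium exchanged three times, worms then lysed; parent and acid levels in lysate quantified by LCMS.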

Schistosoma mansoni [16] = test: Antiparasitic activity against Schistosoma mansoni assessed as inhibition of miracidia to sporocyst transformation incubated for 48 hrs by enumeration method; type: functional, organism-based; settings: dose 0.5-25 µM; how it was run: as §2
[17] = Drug uptake in Schistosoma mansoni adult worms at 20 uM incubated for 24 hrs followed by compound washout thrice and subsequent addition of fresh medium without compound by LC-MS analysis; type: ADME; how it was run: as §5
Schistosoma mansoni [18] = test: Antiparasitic activity against Schistosoma mansoni adult worms assessed as reduction in worm pairing at 20 uM incubated for 72 hrs by imaging analysis; type: functional, organism-based
How it was run: (§6)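 Adult worm pairs perfused from TO mice infected percutaneously 7 weeks earlier with 180 cercariae; 1 pair/well in duplicate, dosed at 20 μM in 0.2% DMSO for 72 h. Motility scored by digital image processing (WormassayGP2); in vitro laid eggs counted and pairing noted. DMSO negative and praziquantel positive controls; n = 2 independent screens, 2 technical replicates each.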

Schistosoma mansoni [19] = test: Antiparasitic activity against Schistosoma mansoni adult worms assessed as reduction in oviposition at 20 uM incubated for 72 hrs by imaging analysis; type: functional, organism-based; how it was run: as §6
Schistosoma mansoni [20] = test: Antiparasitic activity against Schistosoma mansoni adult worms assessed as effect on worm motility at 20 uM incubated for 72 hrs by imaging analysis; type: functional, organism-based; how it was run: as §6

SMILES: CC(=O)N1c2ccc(-c3ccc(C(=O)O)cc3)cc2[C@@H](Nc2ccc3ccsc3c2)C[C@H]1C
- Activity (Schistosoma mansoni [1]): inactive
- Activity (Schistosoma mansoni [2]): inactive
- Activity (Schistosoma mansoni [3]): inactive
- Activity (Schistosoma mansoni [4]): inactive

SMILES: Cc1noc(C)c1-c1cc(O)cc(C(O)c2ccc(F)cc2)c1 (centres undefined)
- Activity (Schistosoma mansoni [3]): inactive
- Activity (Schistosoma mansoni [4]): inactive
- inhibition (Schistosoma mansoni [5]): inactive

SMILES: CC(=O)N1c2ccc(-c3ccc(C(=O)O)cc3)cc2[C@H](Nc2ccc3ccsc3c2)C[C@@H]1C
- pKd [6]: 6.2
- Activity (Schistosoma mansoni [4]): inactive

SMILES: CC(=O)N1c2ccc(-c3ccc(C(=O)O)cc3)cc2[C@H](Nc2ccc3sccc3c2)C[C@@H]1C
- pKd [6]: 6.3
- Activity (Schistosoma mansoni [4]): inactive

SMILES: Cc1noc(C)c1-c1cc(O)cc(C(O)c2ccccc2)c1 (centres undefined)
- Activity (Schistosoma mansoni [7]): Active
- Activity (Schistosoma mansoni [3]): inactive
- Activity (Schistosoma mansoni [8]): inactive
- Activity (Schistosoma mansoni [4]): inactive
- Activity (Schistosoma mansoni [9]): Active

SMILES: CC(=O)Oc1cc(-c2c(C)noc2C)cc(C(O)c2ccccc2)c1 (centres undefined)
- Activity (Schistosoma mansoni [1]): Active
- Activity (Schistosoma mansoni [2]): Active
- Drug metabolism [10]: Metabolite_Detected
- Activity (Schistosoma mansoni [3]): inactive
- Activity (Schistosoma mansoni [4]): inactive
- inhibition (Schistosoma mansoni [5]): inactive

SMILES: Cc1noc(C)c1-c1cc(O)cc(C(O)c2cccnc2)c1 (centres undefined)
- Activity (Schistosoma mansoni [3]): inactive
- Activity (Schistosoma mansoni [4]): inactive

SMILES: CC(=O)N1c2ccc(-c3ccc(C(=O)O)cc3)cc2[C@H](Nc2ccc3ncccc3c2)C[C@@H]1C
- pKd [6]: 6.4
- EC50 (Schistosoma mansoni [11]): 3300 nM
- EC50 (Schistosoma mansoni [12]): 1110 nM
- Activity (Schistosoma mansoni [4]): inactive

SMILES: Cc1sc2c(c1C)C(c1ccc(Cl)cc1)=N[C@@H](CC(=O)OC(C)(C)C)c1nnc(C)n1-2
- Activity (Schistosoma mansoni [7]): Active
- Kd [13]: 445 nM
- pKd [13]: 6.4
- Activity (Schistosoma mansoni [3]): inactive
- Activity (Schistosoma mansoni [8]): inactive
- Activity (Schistosoma mansoni [4]): inactive
- inhibition (Schistosoma mansoni [5]): Active
- Activity (Schistosoma mansoni [9]): Active

SMILES: CCOC(=O)c1ccc(-c2ccc3c(c2)[C@H](Nc2ccc4ncsc4c2)C[C@H](C)N3C(C)=O)cc1
- Kd [6]: 1180 nM
- Activity (Schistosoma mansoni [4]): inactive

SMILES: CC(=O)N1c2ccc(-c3ccc(C(=O)O)cc3)cc2[C@H](Nc2ccc3ccoc3c2)C[C@@H]1C
- pKd [6]: 5.9
- EC50 (Schistosoma mansoni [11]): 3920 nM
- EC50 (Schistosoma mansoni [12]): 2430 nM
- Activity (Schistosoma mansoni [4]): inactive

SMILES: CCOC(=O)c1ccc(-c2ccc3c(c2)[C@H](Nc2ccc4ncccc4c2)C[C@H](C)N3C(C)=O)cc1
- Kd [6]: 364 nM
- Drug metabolism [14]: Metabolite_Detected
- Drug metabolism [15]: Metabolite_Detected
- inhibition (Schistosoma mansoni [16]): Dose-Dependent Effect
- Activity (Schistosoma mansoni [4]): inactive
- Drug uptake [17]: Active

SMILES: CCOC(=O)c1ccc(-c2ccc3c(c2)[C@H](Nc2ccc4ccoc4c2)C[C@H](C)N3C(C)=O)cc1
- Kd [6]: 1180 nM
- Activity (Schistosoma mansoni [4]): inactive

SMILES: CC[C@@H]1C(=O)N(C)c2cnc(Nc3ccc(C(=O)NC4CCN(C)CC4)cc3OC)nc2N1C1CCCC1
- Activity (Schistosoma mansoni [8]): Active
- Activity (Schistosoma mansoni [9]): Active

SMILES: CCOC(=O)c1ccc(-c2ccc3c(c2)[C@H](Nc2ccc4[nH]ccc4c2)C[C@H](C)N3C(C)=O)cc1
- Kd [6]: 651 nM
- Activity (Schistosoma mansoni [4]): inactive

SMILES: CC(=O)N1c2ccc(-c3ccc(C(=O)O)cc3)cc2[C@H](Nc2ccc3ncsc3c2)C[C@@H]1C
- pKd [6]: 5.9
- EC50 (Schistosoma mansoni [11]): 2850 nM
- EC50 (Schistosoma mansoni [12]): 2140 nM
- Activity (Schistosoma mansoni [4]): inactive

SMILES: COc1cc2c3c(cnc2cc1-c1c(C)noc1C)NC(=O)C3[C@H](C)c1ccccn1 (some centres undefined)
- pKd [6]: 5.2

SMILES: CC(=O)N1c2ccc(-c3ccc(C(=O)O)cc3)cc2[C@H](Nc2ccc3[nH]ccc3c2)C[C@@H]1C
- pKd [6]: 6.2
- EC50 (Schistosoma mansoni [11]): 1810 nM
- EC50 (Schistosoma mansoni [12]): 2970 nM
- Activity (Schistosoma mansoni [4]): inactive

SMILES: CC(=O)N1c2ccc(-c3ccc(C(=O)O)cc3)cc2[C@H](Nc2ccc(Cl)cc2)C[C@@H]1C
- pKd [6]: 5.7
- Activity (Schistosoma mansoni [8]): Active
- Activity (Schistosoma mansoni [4]): inactive
- Activity (Schistosoma mansoni [9]): Active

SMILES: CCOC(=O)c1ccc(-c2ccc3c(c2)[C@@H](Nc2ccc4ccsc4c2)C[C@@H](C)N3C(C)=O)cc1
- Activity (Schistosoma mansoni [1]): inactive
- Activity (Schistosoma mansoni [2]): inactive
- Activity (Schistosoma mansoni [18]): inactive
- Activity (Schistosoma mansoni [4]): inactive
- inhibition (Schistosoma mansoni [5]): Active

SMILES: O=C(C1CCCCC1)N1CC(=O)N2CCc3ccccc3C2C1 (centres undefined)
- Activity (Schistosoma mansoni [4]): inactive

SMILES: CCOC(=O)c1ccc(-c2ccc3c(c2)[C@H](Nc2ccc4sccc4c2)C[C@H](C)N3C(C)=O)cc1
- Activity (Schistosoma mansoni [4]): inactive

SMILES: CCOC(=O)c1ccc(-c2ccc3c(c2)[C@H](Nc2ccc4ccsc4c2)C[C@H](C)N3C(C)=O)cc1
- Activity (Schistosoma mansoni [19]): Active
- Activity (Schistosoma mansoni [18]): Active
- inhibition (Schistosoma mansoni [16]): Dose-Dependent Effect
- Activity (Schistosoma mansoni [4]): inactive
- Activity (Schistosoma mansoni [20]): Active
